Assay results published in PMC12257300 (RSC Advances, 2025).
*: point of attachment. Fmoc = O=C(OCC1c2ccccc2-c2ccccc21)*

Columns and labels:
[1] = soft Fmoc-WWRR-NH2 based hydrogels; cited from earlier work
[2] = Gelation by inverted tube test / minimum gelation concentration; assay type: physicochemical; settings: 1 w/v% of sequence + 1 w/v% H-FQFQFK-NH2 in PBS
Summary of the method: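 Gels formed by adding PBS to the peptide acetate salt in a tube, then repeated vortexing (1 min) and sonication (5 min), and resting overnight at room temperature before assessment.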

[3] = Rheology, shear recovery experiment; assay type: physicochemical; settings: 2 w/v% P4 biogel, shear strain 50%, 1 Hz, 25 °C
Summary of the method: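 Hydrogel (350 μL) loaded on a 25 mm plate and rested 5 min. G′ and G′′ were recorded for 60 s at 1 Hz and 1% strain, then strain was raised to 50% for 30 s. The cycle was repeated 4 times under a 1 N normal force at 25 °C, in threefold.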

Substance	Gelation behavior of co-formulation with parent peptide (inverted tube test) [2]	also measured
Fmoc-WWRR-NH2	–	Storage modulus G′ of reported hydrogel [1]: ~100 Pa
H-RRWWQFQFK-NH2 [P5, H-RRWWQFQFK-NH2]	self-supporting hydrogels	–
H-RWRWQFQFK-NH2 [P4, H-RWRWQFQFK-NH2]	–	tan δ at increased shear strain [3]: 0.6
H-WRWRFQFQFK-NH2 [P2, H-WRWRFQFQFK-NH2]	self-supporting hydrogels	–
